Experimental data as given in ChEMBL document CHEMBL3600361, “Hydnocarpin-Type Flavonolignans: Semisynthesis and Inhibitory Effects on Staphylococcus aureus Biofilm Formation” (J Nat Prod, 2015).
Converted amounts (≈) assume the structure as drawn. The source made the active and inactive calls. No cut-off for these calls is given here.

What was measured:
Staphylococcus aureus [1] = assay: Disruption of biofilm formation in Staphylococcus aureus 8325-4 after 24 hrs by microtiter plate assay; type: functional, organism-based
Staphylococcus aureus [2] = assay: Toxicity in Staphylococcus aureus 8325-4 assessed as inhibition of bacterial growth; type: organism-based
Staphylococcus aureus [3] = assay: Inhibition of biofilm formation in Staphylococcus aureus 8325-4 after 24 hrs by microtiter plate assay; type: functional, organism-based; conditions: for EC50: Staphylococcus aureus, 8325-4, 24 h
Method in brief: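 Static 96-well crystal-violet assay with S. aureus 8325-4. Inoculum came from an overnight BHI agar culture, suspended in 0.9% NaCl to McF 0.5, 5 μL per well into TS medium containing compounds as monosodium salts at […]. Plates ran 24 h at 37 °C. Wells were rinsed three times, stained with 1% crystal violet for 15 min and eluted with 96% ethanol. Read at A630, at least triplicate.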

Staphylococcus aureus [4] = assay: Antibacterial activity against methicillin-resistant Staphylococcus aureus N315 by microbroth dilution method; type: functional
Method in brief: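 MIC against methicillin-resistant S. aureus N315, determined by standard microbroth dilution in Mueller-Hinton broth.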

Staphylococcus aureus [5] = assay: Antibacterial activity against Staphylococcus aureus ATCC 29213 by microbroth dilution method; type: functional
Method in brief: (§1)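 Standard broth microdilution in Mueller-Hinton broth gave MICs. For the combination lines, enrofloxacin MIC was measured with the tested compound present at the stated concentration.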

Staphylococcus aureus [6] = assay: Antibacterial activity against Staphylococcus aureus 8325-4 by microbroth dilution method; type: functional; method in brief: as §1
Staphylococcus aureus [7] = assay: Antibacterial activity against Staphylococcus aureus 8325-4 assessed as reduction of enrofloxacin MIC at 1 ug/ml by microbroth dilution method; type: functional; method in brief: as §1
Staphylococcus aureus [8] = assay: Antibacterial activity against Staphylococcus aureus ATCC 29213 assessed as reduction of enrofloxacin MIC at 32 ug/ml by microbroth dilution method; type: functional; method in brief: as §1
Staphylococcus aureus [9] = assay: Antibacterial activity against methicillin-resistant Staphylococcus aureus N315 assessed as reduction of enrofloxacin MIC at 32 ug/ml by microbroth dilution method; type: functional
Method in brief: (§2)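 Standard microbroth dilution in Mueller-Hinton broth against methicillin-resistant S. aureus N315. The enrofloxacin MIC was determined with the test compound added to the broth.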

Staphylococcus aureus [10] = assay: Inhibition of biofilm formation in Staphylococcus aureus 8325-4 at […] after 24 hrs by microtiter plate assay in presence of glucose; type: functional, organism-based
Method in brief: (§3)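 Same static crystal-violet biofilm protocol as above, with 1% glucose added to the TS medium. S. aureus 8325-4 grew 24 h at 37 °C with the compound. Adherent cells were stained with crystal violet, eluted in ethanol and read at A630. Means come from three independent experiments.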

Staphylococcus aureus [11] = assay: Inhibition of biofilm formation in Staphylococcus aureus 8325-4 at 8 mM after 24 hrs by microtiter plate assay in presence of glucose; type: functional; conditions: 8325-4, 24 h; method in brief: as §3
Staphylococcus aureus [12] = assay: Antibacterial activity against methicillin-resistant Staphylococcus aureus N315 assessed as reduction of enrofloxacin MIC at 1 ug/ml by microbroth dilution method; type: functional; method in brief: as §2
Staphylococcus aureus [13] = assay: Antibacterial activity against Staphylococcus aureus 8325-4 assessed as reduction of enrofloxacin MIC at 8 ug/ml by microbroth dilution method; type: functional; method in brief: as §1
Staphylococcus aureus [14] = assay: Antibacterial activity against Staphylococcus aureus 8325-4 assessed as reduction of enrofloxacin MIC at 32 ug/ml by microbroth dilution method; type: functional; method in brief: as §1
Staphylococcus aureus [15] = assay: Antibacterial activity against Staphylococcus aureus ATCC 29213 assessed as reduction of enrofloxacin MIC at 8 ug/ml by microbroth dilution method; type: functional; method in brief: as §1
Staphylococcus aureus [16] = assay: Antibacterial activity against methicillin-resistant Staphylococcus aureus N315 assessed as reduction of enrofloxacin MIC at 8 ug/ml by microbroth dilution method; type: functional; method in brief: as §2
Staphylococcus aureus [17] = assay: Antibacterial activity against Staphylococcus aureus ATCC 29213 assessed as reduction of enrofloxacin MIC at 1 ug/ml by microbroth dilution method; type: functional; method in brief: as §1

Row | Compound | Activity (Staphylococcus aureus [1]) | Activity (Staphylococcus aureus [2]) | MBIC (Staphylococcus aureus [3]) | EC50 (Staphylococcus aureus [3]) | further results
1 | COc1cc([C@H]2Oc3ccc(-c4cc(=O)c5c(O)cc(O)cc5o4)cc3O[C@@H]2CO)ccc1O | inactive | Non-toxic | 64 µM | 16 µg/mL (≈ 34.5 µM) | –
2 | COc1cc([C@H]2Oc3cc(-c4cc(=O)c5c(O)cc(O)cc5o4)ccc3O[C@@H]2CO)ccc1O [HYDNOCARPIN] | inactive | Non-toxic | 64 µM | 16 µg/mL (≈ 34.5 µM) | –
3 | CCN1CCN(c2cc3c(cc2F)c(=O)c(C(=O)O)cn3C2CC2)CC1 [ENROFLOXACIN] | – | – | – | – | MIC (Staphylococcus aureus [4]): 2 µg/mL (≈ 5.56 µM); MIC (Staphylococcus aureus [5]): 1 µg/mL (≈ 2.78 µM); MIC (Staphylococcus aureus [6]): 0.5 µg/mL (≈ 1.39 µM)
4 | COc1cc([C@@H]2Oc3cc(-c4cc(=O)c5c(O)cc(O)cc5o4)ccc3O[C@H]2CO)ccc1O | inactive | Non-toxic | 8 µM | 2 µg/mL (≈ 4.31 µM) | MIC (Staphylococcus aureus [7]): 0.125 µg/mL; MIC (Staphylococcus aureus [8]): 0.0625 µg/mL; MIC (Staphylococcus aureus [9]): 0.5 µg/mL; inhibition (Staphylococcus aureus [10]): Active; inhibition at 8000 µM (Staphylococcus aureus [11]): 80%; MIC (Staphylococcus aureus [12]): 1 µg/mL; MIC (Staphylococcus aureus [13]): 0.0625 µg/mL; MIC (Staphylococcus aureus [14]): 0.0625 µg/mL; MIC (Staphylococcus aureus [15]): 0.0625 µg/mL; MIC (Staphylococcus aureus [16]): 0.5 µg/mL; MIC (Staphylococcus aureus [17]): 0.25 µg/mL
5 | COc1cc([C@H]2Oc3ccc([C@H]4Oc5cc(O)cc(O)c5C(=O)[C@@H]4O)cc3O[C@@H]2CO)ccc1O [ISOSILYBIN A] | inactive | Non-toxic | 124 µM | 32 µg/mL (≈ 66.3 µM) | –
6 | COc1cc(C2Oc3cc([C@H]4Oc5cc(O)cc(O)c5C(=O)[C@@H]4O)ccc3OC2CO)ccc1O (stereo partly specified) [SILIBININ] | inactive | Non-toxic | > 124 µM | 64 µg/mL (≈ 133 µM) | –
7 | COc1cc(C2Oc3cc(-c4cc(=O)c5c(O)cc(O)cc5o4)ccc3OC2CO)ccc1O (racemic) | inactive | Non-toxic | 32 µM | 4 µg/mL (≈ 8.61 µM) | –
8 | COc1cc([C@H]2Oc3cc(-c4oc5cc(O)cc(O)c5c(=O)c4O)ccc3O[C@@H]2CO)ccc1O | inactive | Non-toxic | 64 µM | 16 µg/mL (≈ 33.3 µM) | –
9 | COc1cc(C2Oc3c(O)cc(-c4cc(=O)c5c(O)cc(O)cc5o4)cc3C2CO)ccc1O (stereo unspecified) | inactive | Non-toxic | > 124 µM | 64 µg/mL (≈ 138 µM) | –
